Experimental data from ChEMBL document CHEMBL4422627, “Discovery of potent, orally bioavailable ERK1/2 inhibitors with isoindolin-1-one structure by structure-based drug design” (Eur J Med Chem, 2019).
Each block holds one compound with its values, some of them ahead of it. Activity calls are given as the source filed them. No cut-off for these calls is given here.

Columns and labels:
[1] = molecular target: Mitogen-activated protein kinase 1 (Homo sapiens, UniProt P28482); test: Inhibition of ERK2 (unknown origin) using […] as substrate after 40 mins by ADP-Glo luminescence assay
Chain of Mitogen-activated protein kinase 1 (P28482 whole entry): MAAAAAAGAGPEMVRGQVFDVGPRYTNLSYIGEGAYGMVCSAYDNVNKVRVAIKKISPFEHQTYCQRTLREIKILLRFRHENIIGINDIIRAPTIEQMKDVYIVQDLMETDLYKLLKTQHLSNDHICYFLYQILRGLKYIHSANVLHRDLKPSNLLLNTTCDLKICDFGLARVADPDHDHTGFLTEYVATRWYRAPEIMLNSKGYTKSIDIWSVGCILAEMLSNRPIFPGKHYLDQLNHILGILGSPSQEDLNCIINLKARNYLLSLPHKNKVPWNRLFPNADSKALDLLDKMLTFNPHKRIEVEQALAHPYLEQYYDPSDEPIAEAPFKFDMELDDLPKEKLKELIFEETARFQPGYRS

[2] = molecular target: T1, Mitogen-activated protein kinase; ERK1/ERK2 (Homo sapiens) (UniProt P27361+P28482); test: Inhibition of ERK1/2 in human HCT116 cells assessed as reduction in RSK phosphorylation at Thr359/Ser363 residues by Western blot analysis; format: cell-based
T1 sequence (P27361 whole entry, looked up): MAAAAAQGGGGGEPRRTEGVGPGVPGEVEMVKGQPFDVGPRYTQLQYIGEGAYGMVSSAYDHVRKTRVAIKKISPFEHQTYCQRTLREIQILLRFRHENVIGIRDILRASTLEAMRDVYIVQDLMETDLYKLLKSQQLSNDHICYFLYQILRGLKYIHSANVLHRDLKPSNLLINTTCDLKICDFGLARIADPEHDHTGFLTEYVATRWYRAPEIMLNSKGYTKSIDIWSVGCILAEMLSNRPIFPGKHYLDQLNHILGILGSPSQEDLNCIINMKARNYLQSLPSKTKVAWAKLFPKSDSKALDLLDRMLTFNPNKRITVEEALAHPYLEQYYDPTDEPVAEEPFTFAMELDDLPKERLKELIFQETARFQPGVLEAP
T1 sequence (P28482 whole entry, looked up): as the sequence (P28482 whole entry) above
Summary of the method: (§1)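 Phosphorylation of ERK1/2 and RSK in HCT116 cells measured by western blot over a range of compound concentrations; means ± SD of three independent experiments, each condition run in triplicate.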

[3] = molecular target: T1, Mitogen-activated protein kinase; ERK1/ERK2 (Homo sapiens); test: Inhibition of ERK1/2 phosphorylation at Thr202/Tyr204 residues in human HCT116 cells by Western blot analysis; format: cell-based; summary of the method: as §1
[4] = tested on: HCT-116; test: Induction of apoptosis in human HCT116 cells assessed as increase in condense bright apoptotic nuclei formation at 1 uM by Hoechst 33258 staining-based assay; format: functional, cell-based
Summary of the method: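 After compound incubation, HCT116 cells stained with Hoechst 33258 and examined for condensed, bright apoptotic nuclei; n=3 per group.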

[5] = molecular target: Mitogen-activated protein kinase 3 (Homo sapiens, UniProt P27361); test: Inhibition of ERK1 (unknown origin) using […] as substrate after 40 mins by ADP-Glo luminescence assay
Chain of Mitogen-activated protein kinase 3 (P27361 whole entry): as the sequence (P27361 whole entry, looked up) above

[6] = tested on: COLO 205; test: Antiproliferative activity against human COLO205 cells after 72 hrs by MTT assay; format: functional, cell-based; conditions: COLO 205, 72 h
[7] = tested on: WM 266-4; test: Antiproliferative activity against human WM266.4 cells after 72 hrs by MTT assay; format: functional, cell-based; conditions: WM 266-4, 72 h
[8] = tested on: K562; test: Antiproliferative activity against human K562 cells after 72 hrs by MTT assay; format: functional, cell-based; conditions: K562, 72 h
[9] = tested on: SW626; test: Antiproliferative activity against human SW626 cells after 72 hrs by MTT assay; format: functional, cell-based; conditions: SW626, 72 h
[10] = tested on: HCT-116; test: Antiproliferative activity against human HCT116 cells after 72 hrs by MTT assay; format: functional, cell-based; conditions: HCT-116, 72 h
[11] = tested on: NCM460; test: Cytotoxicity against human NCM460 cells assessed as reduction in cell viability at 10000 nM after 72 hrs by MTT assay; format: cell-based; conditions: ncm460, 72 h, 10 µM
[12] = MRT (0 to t) in Sprague-Dawley rat at 50 mg/kg, po by LC/MS/MS analysis; format: ADME, organism-based; conditions: in vivo
Summary of the method: (§2)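 Sprague-Dawley rats dosed intravenously at 5 mg/kg or orally at 50 mg/kg; pharmacokinetic parameters derived from the plasma concentration data.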

[13] = Half life in Sprague-Dawley rat at 50 mg/kg, po by LC/MS/MS analysis; format: ADME, organism-based; conditions: in vivo; summary of the method: as §2
[14] = AUC (0 to t) in Sprague-Dawley rat at 50 mg/kg, po by LC/MS/MS analysis; format: ADME, organism-based; conditions: in vivo; summary of the method: as §2
[15] = Oral bioavailability in Sprague-Dawley rat at 50 mg/kg by LC/MS/MS analysis; format: ADME, organism-based; conditions: in vivo; summary of the method: as §2
[16] = Cmax in Sprague-Dawley rat at 50 mg/kg, po by LC/MS/MS analysis; format: ADME, organism-based; parameters: dose 50 mg/kg, route oral; conditions: in vivo; summary of the method: as §2
[17] = tested on: HCT-116; test: Cell cycle arrest in human HCT116 cells assessed as accumulation at G2/M phase at 1 uM after 72 hrs by annexin V-FITC and propidium iodide staining based flow cytometric analysis (reference value: 43.5%); format: functional
[18] = Toxicity against Balb/c nude mouse xenografted with human HCT116 cells assessed as reduction in body weight at 50 mg/kg, po qd for 30 days and measured every 3 days; format: organism-based; conditions: in vivo
Summary of the method: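 HCT-116 xenograft nude mice dosed at 50 mg/kg orally once daily for 30 days; body weight recorded every 3 days.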

[19] = tested on: HCT-116; test: Induction of apoptosis in human HCT116 cells assessed as viable cells at 1 uM after 72 hrs by annexin V-FITC and propidium iodide staining based flow cytometric analysis (reference value: 94.3%); format: functional; conditions: HCT-116, 72 h, read-out: Activity
Summary of the method: (§3)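 HCT116 cells treated with compound, PI-stained, and analysed for apoptosis by flow cytometry; means ± SD of three independent experiments, each condition in triplicate.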

[20] = tested on: HCT-116; test: Induction of apoptosis in human HCT116 cells assessed as early apoptotic cells at 1 uM after 72 hrs by annexin V-FITC and propidium iodide staining based flow cytometric analysis (reference value: 3.88%); format: functional; summary of the method: as §3
[21] = tested on: HCT-116; test: Antitumor activity against human HCT116 cells xenografted in Balb/c nude mouse assessed as tumor growth inhibition at 50 mg/kg, po qd for 30 days and measured every 3 days by calliper method relative to control; format: functional; conditions: HCT-116, po, read-out: TGI
Summary of the method: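 Nude mice bearing HCT-116 xenografts; test article given as hydrochloride salt, 50 mg/kg orally once daily for 30 days; efficacy expressed as percent tumor growth inhibition.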

[22] = tested on: HCT-116; test: Induction of apoptosis in human HCT116 cells assessed as late apoptotic cells at 1 uM after 72 hrs by annexin V-FITC and propidium iodide staining based flow cytometric analysis (reference value: 1.20%); format: functional; summary of the method: as §3
[23] = tested on: HCT-116; test: Cell cycle arrest in human HCT116 cells assessed as accumulation at G0/G1 phase at 1 uM after 72 hrs by annexin V-FITC and propidium iodide staining based flow cytometric analysis (reference value: 44.3%); format: functional
[24] = tested on: HCT-116; test: Induction of apoptosis in human HCT116 cells assessed as necrotic cells at 1 uM after 72 hrs by annexin V-FITC and propidium iodide staining based flow cytometric analysis (reference value: 0.21%); format: functional; summary of the method: as §3

- IC50 [1]: 11.2 nM
Structure (SMILES): CC(C)Nc1nccc(-c2ccc3c(c2)C(=O)N(C(CO)c2cccc(Cl)c2)C3)n1 (configuration not stated)

- IC50 [1]: 19.8 nM
Structure (SMILES): Cn1nnnc1Nc1nccc(-c2ccc3c(c2)C(=O)N(C(CO)c2cccc(Cl)c2)C3)n1 (configuration not stated)

- IC50 [1]: 1.1 nM
Structure (SMILES): Cn1cc(Nc2nccc(-c3ccc4c(c3)C(=O)N([C@H](CO)c3cccc(Cl)c3)C4)n2)cn1

- IC50 [1]: 7.2 nM
Structure (SMILES): O=C1c2cc(-c3ccnc(NC4CCCCC4)n3)ccc2CN1C(CO)c1cccc(Cl)c1 (configuration not stated)

- IC50 [1]: 2.7 nM
Structure (SMILES): O=C1c2cc(-c3ccnc(NC4CCC(O)CC4)n3)ccc2CN1C(CO)c1cccc(Cl)c1 (configuration not stated)

- IC50 [1]: 17.8 nM
Structure (SMILES): O=C1c2cc(-c3ccnc(NC4CCOCC4)n3)ccc2CN1Cc1ccc(Cl)c(F)c1

- IC50 [1]: 30.4 nM
Structure (SMILES): O=C1c2cc(-c3ccnc(NC4CCOCC4)n3)ccc2CN1C(CO)c1ccc(Cl)cc1 (configuration not stated)

- IC50 [1]: 38.4 nM
Structure (SMILES): O=C1c2cc(-c3ccnc(NCCCO)n3)ccc2CN1C(CO)c1cccc(Cl)c1 (configuration not stated)

- IC50 [1]: > 1000 nM
Structure (SMILES): Cn1nccc1Nc1nccc(-c2ccc3c(c2)C(=O)N(Cc2cccnc2)C3)n1

- IC50 [1]: 3.1 nM
Structure (SMILES): O=C1c2cc(-c3ccnc(NC4CCOCC4)n3)ccc2CN1C(CO)c1ccc(Cl)c(Cl)c1 (configuration not stated)

- IC50 [1]: 35.6 nM
Structure (SMILES): O=C1c2cc(-c3ccnc(NC4CCOCC4)n3)ccc2CN1Cc1ccc(Cl)cc1

- IC50 [1]: 5.6 nM
Structure (SMILES): Cn1nccc1Nc1nccc(-c2ccc3c(c2)C(=O)N(Cc2ccc(Cl)c(F)c2)C3)n1

Continued, compound first:

Structure (SMILES): O=C1c2cc(-c3ccnc(NC4CCNC4)n3)ccc2CN1C(CO)c1cccc(Cl)c1 (configuration not stated)
- IC50 [1]: > 1000 nM

Structure (SMILES): O=C1c2cc(-c3ccnc(NC4CCOCC4)n3)ccc2CN1Cc1ccc(F)c(Cl)c1
- IC50 [1]: 2.9 nM

Structure (SMILES): O=C1c2cc(-c3ccnc(NC4CCOC4)n3)ccc2CN1C(CO)c1cccc(Cl)c1 (configuration not stated)
- IC50 [1]: 5.4 nM

Structure (SMILES): O=C1c2cc(-c3ccnc(NC4CCOCC4)n3)ccc2CN1C(CO)c1cccc(Cl)c1 (configuration not stated) [listing 1 of 2 here]
- inhibition [2]: Dose-dependent effect
- inhibition [3]: Dose-dependent effect
- Activity [4]: Active

Structure (SMILES): Cn1cc(Nc2nccc(-c3ccc4c(c3)C(=O)N(Cc3cccc(Cl)c3)C4)n2)cn1
- IC50 [5]: 21 nM
- IC50 [6]: 204 nM
- IC50 [7]: 174 nM
- IC50 [8]: 2740 nM
- IC50 [1]: 3.6 nM
- IC50 [9]: 209 nM
- IC50 [10]: 148 nM

Structure (SMILES): Cn1ccc(Nc2nccc(-c3ccc4c(c3)C(=O)N(C(CO)c3cccc(Cl)c3)C4)n2)n1 (configuration not stated)
- IC50 [1]: 25.6 nM

Structure (SMILES): O=C1c2cc(-c3ccnc(NCCO)n3)ccc2CN1C(CO)c1cccc(Cl)c1 (configuration not stated)
- IC50 [1]: 17.6 nM

Structure (SMILES): O=C1c2cc(-c3ccnc(NC4CCOCC4)n3)ccc2CN1[C@H](CO)c1cccc(Cl)c1
- IC50 [1]: 0.8 nM

Structure (SMILES): Cc1cccc(CN2Cc3ccc(-c4ccnc(Nc5ccnn5C)n4)cc3C2=O)n1
- IC50 [1]: > 1000 nM

Structure (SMILES): Cn1nccc1Nc1nccc(-c2ccc3c(c2)C(=O)N(Cc2ccccn2)C3)n1
- IC50 [1]: > 1000 nM

Structure (SMILES): Cn1nccc1Nc1nccc(-c2ccc3c(c2)C(=O)N(Cc2cccc(Cl)c2)C3)n1
- IC50 [8]: 2870 nM
- IC50 [1]: 3.5 nM

Structure (SMILES): Cn1cc(Nc2nccc(-c3ccc4c(c3)C(=O)N(C(CO)c3cccc(Cl)c3)C4)n2)cn1 (configuration not stated)
- IC50 [5]: 4.1 nM
- IC50 [6]: 227 nM
- Activity [11]: Non-Toxic
- IC50 [7]: 211 nM
- IC50 [8]: 3820 nM
- IC50 [1]: 1.2 nM
- IC50 [9]: 206 nM
- IC50 [10]: 201 nM

Structure (SMILES): O=C1c2cc(-c3ccnc(NC4CCOCC4)n3)ccc2CN1[C@@H](CO)c1cccc(Cl)c1
- IC50 [1]: 201 nM

Structure (SMILES): Cn1nccc1Nc1nccc(-c2ccc3c(c2)C(=O)N(C(CO)c2cccc(Cl)c2)C3)n1 (configuration not stated)
- IC50 [5]: 3.6 nM
- IC50 [6]: 252 nM
- IC50 [7]: 217 nM
- IC50 [8]: 2930 nM
- IC50 [1]: 1.9 nM
- IC50 [9]: 252 nM
- IC50 [10]: 251 nM

Structure (SMILES): O=C1c2cc(-c3ccnc(NC4CCNCC4)n3)ccc2CN1C(CO)c1cccc(Cl)c1 (configuration not stated)
- IC50 [1]: > 1000 nM

Structure (SMILES): Cl.O=C1c2cc(-c3ccnc(NC4CCOCC4)n3)ccc2CN1Cc1cccc(Cl)c1
- MRT last [12]: 1.2 h
- half-life [13]: 0.37 h
- AUC(0-t) [14]: 1280 ng·h/mL
- bioavailability [15]: 6.9%
- Cmax [16]: 747 ng/mL

Structure (SMILES): O=C1c2cc(-c3ccnc(Nc4ccncc4)n3)ccc2CN1Cc1cccc(Cl)c1
- IC50 [1]: 36.3 nM

Structure (SMILES): Cn1cc(Nc2nccc(-c3ccc4c(c3)C(=O)N([C@@H](CO)c3cccc(Cl)c3)C4)n2)cn1
- IC50 [1]: 633 nM

Structure (SMILES): O=C1c2cc(-c3ccnc(NC4CCOCC4)n3)ccc2CN1Cc1cccc(Cl)c1
- IC50 [5]: 3.3 nM
- IC50 [6]: 170 nM
- IC50 [7]: 220 nM
- IC50 [8]: 1550 nM
- IC50 [1]: 1.6 nM
- IC50 [9]: 255 nM
- IC50 [10]: 150 nM

Structure (SMILES): Cl.O=C1c2cc(-c3ccnc(NC4CCOCC4)n3)ccc2CN1C(CO)c1cccc(Cl)c1 (configuration not stated)
- MRT last [12]: 3.4 h
- half-life [13]: 3.6 h
- AUC(0-t) [14]: 8380 ng·h/mL
- bioavailability [15]: 22.5%
- Cmax [16]: 1920 ng/mL

Structure (SMILES): O=C1c2cc(-c3ccnc(Nc4ncco4)n3)ccc2CN1C(CO)c1cccc(Cl)c1 (configuration not stated)
- IC50 [1]: 93.3 nM

Structure (SMILES): O=C1c2cc(-c3ccnc(Nc4ccc(F)cc4)n3)ccc2CN1Cc1cccc(Cl)c1
- IC50 [1]: > 1000 nM

Structure (SMILES): O=C1c2cc(-c3ccnc(Nc4nccs4)n3)ccc2CN1C(CO)c1cccc(Cl)c1 (configuration not stated)
- IC50 [1]: 22.3 nM

Structure (SMILES): O=C1c2cc(-c3ccnc(NC4CCOCC4)n3)ccc2CN1C(CO)c1cccc(Cl)c1 (configuration not stated) [listing 2 of 2 here]
- Activity [17]: 29.5%
- Activity [18]: Non-Toxic
- viability at 1 µM [19]: 61.3%
- IC50 [5]: 1.5 nM
- IC50 [6]: 194 nM
- Activity [11]: Non-Toxic
- IC50 [7]: 260 nM
- Activity [20]: 27.7%
- inhibition in vivo at 50 mg/kg [21]: 71%
- IC50 [8]: 3190 nM
- IC50 [1]: 0.7 nM
- Activity [22]: 10.4%
- IC50 [9]: 247 nM
- Activity [23]: 58%
- Activity [24]: 0.12%
- IC50 [10]: 155 nM
